Data on six substances can be found in publication PMC8639468 (The Journal of Biological Chemistry, 2021).

Where no end group is shown, it is not given here. Some results are limits rather than exact numbers.

One series deals with HeLa cells. Nature of the series: Saporin cytosolic delivery, MTT lethality. The series is classed as cell-based. Particulars: SAP 10, 20, 50 μg/ml alone, 60 min. In short, it runs like this: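 HeLa seeded at 1×10^4 cells/well and grown 24 h. Cells exposed to saporin, with or without vehicle peptide, for 1 h at 37 °C. After two PBS washes, cells kept in DMEM for 6 h at 37 °C. Viability read by MTT: formazan in DMSO at 490 nm, lethality calculated against untreated cells and cell-free blank.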
On to “SAP: membrane-impermeable ribosome-inactivation protein, 28.6 kDa cargo”, for which the “cell survival with saporin alone” value is listed as “barely affected”.

Tested on in another series: not listed separately
In words: MTT cytotoxicity assay. The class given is cell-based. Particulars: human, HeLa cells. An outline of the steps: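 HeLa cells (1×10^4/well) grown 24 h, then exposed to serially diluted peptides for 1 h at 37 °C. Peptide removed; MTT added (5 mg/ml stock in PBS) in fresh medium for 4 h at 37 °C. Formazan dissolved in DMSO and read at 490 nm. Lethality = (Acon − A)/(Acon − Abl), using untreated cells and cell-free blank. IC50 from semilog curves, three independent measurements.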
ILILAAKLLKALKKEAKLLK-NH2 [LP3] displayed an IC50 at 1 h of 12.5 µM.
Same read-out and setting: the result for ILILAAKLLKLLKKELKLLK-NH2 [LP2] reads 1.3 µM; that for KLLKLLKKELKLLK-NH2 [LP1], more than 128 µM; that for ILILAAKLAKALKKEAKALK-NH2 [LP4], more than 128 µM.
Still for that read-out and setting: the result for ILILILAAKLAKALKKEAKALK-NH2 [LP5] reads 13 µM.
